The structures appear in SMILES notation.

A short description of test [1]: Binding affinity of compound was measured for bradykinin receptor in guinea pig ileum. Format: tissue-based, Cavia porcellus.
Test [2] in a line: Antagonistic activity of compound was measured in SV-T2 cells. It counts as functional, cell-based. To be noted: Mus musculus, read-out: pA2 (converted). In outline: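 SV-T2 fibroblasts, which express only B2 receptors. Antagonism of bradykinin-stimulated prostaglandin synthesis was measured and expressed as pA2. Agonist activity was also checked at concentrations up to 10 μM.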

Test [3] in a line: Antagonistic activity of compound was measured for bradykinin receptor in guinea pig ileum. Format: functional, tissue-based. To be noted: Cavia porcellus, read-out: pA2 (converted). Put shortly: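 Guinea pig ileal longitudinal muscle strips, which express only B2 receptors. Cumulative bradykinin dose-response curves were run without and with increasing antagonist concentrations (0.1-0.3 μM), and antagonism was expressed as pA2. Agonist activity was also checked at concentrations up to 10 μM.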

Regarding `CO[C@@H]1C[C@@H](C(=O)N2Cc3ccccc3CC2C(=O)N[C@@H](CCCN=C(N)N)C(=O)O)N(C(=O)[C@H](CO)NC(=O)[C@@H](NC(=O)CNC(=O)[C@@H]2C[C@H](O)CN2C(=O)[C@@H]2CCCN2C(=O)[C@H](CCCN=C(N)N)NC(=O)[C@H](N)CCCN=C(N)N)c2cccs2)C1` (stereo partly drawn), the Ki (in general, the dissociation constant of the complex between target and ligand, obtained from inhibition or displacement) in test [1] stood at 2.12 nM. The Kb in test [2] is 3.98 nM; in test [3] it was 186 nM.
The like results for `CCCO[C@@H]1C[C@@H](C(=O)N2Cc3ccccc3C[C@H]2C(=O)N[C@@H](CCCN=C(N)N)C(=O)O)N(C(=O)[C@H](CO)NC(=O)[C@@H](NC(=O)CNC(=O)[C@@H]2C[C@H](O)CN2C(=O)[C@@H]2CCCN2C(=O)[C@H](CCCN=C(N)N)NC(=O)[C@H](N)CCCN=C(N)N)c2cccs2)C1` were, in that order, 0.77 nM, 1.58 nM and 24.5 nM.
With `CCCO[C@@H]1C[C@@H](C(=O)N2C3CCCCC3C[C@H]2C(=O)N[C@@H](CCCN=C(N)N)C(=O)O)N(C(=O)[C@H](CO)NC(=O)[C@@H](NC(=O)CNC(=O)[C@@H]2C[C@H](O)CN2C(=O)[C@@H]2CCCN2C(=O)[C@H](CCCN=C(N)N)NC(=O)[C@H](N)CCCN=C(N)N)c2cccs2)C1` (stereo partly drawn), the Ki in test [1] is 0.16 nM. Further, the Kb in test [2] was 0.251 nM; in test [3], 2.88 nM.
The like results for `CO[C@H]1C[C@@H](C(=O)N2Cc3ccccc3C[C@H]2C(=O)N[C@@H](CCCN=C(N)N)C(=O)O)N(C(=O)[C@H](CO)NC(=O)[C@@H](NC(=O)CNC(=O)[C@@H]2C[C@H](O)CN2C(=O)[C@@H]2CCCN2C(=O)[C@H](CCCN=C(N)N)NC(=O)[C@H](N)CCCN=C(N)N)c2cccs2)C1` were, in that order, 102 nM, 251 nM and 8910 nM.
Consider `CCCO[C@H]1C[C@@H](C(=O)N2Cc3ccccc3C[C@H]2C(=O)N[C@@H](CCCN=C(N)N)C(=O)O)N(C(=O)[C@H](CO)NC(=O)[C@@H](NC(=O)CNC(=O)[C@@H]2C[C@H](O)CN2C(=O)[C@@H]2CCCN2C(=O)[C@H](CCCN=C(N)N)NC(=O)[C@H](N)CCCN=C(N)N)c2cccs2)C1`, for which the Ki in test [1] was found to be 144 nM. The Kb in test [2] is 158 nM; in test [3] it was 5750 nM.
The like results for `NC(N)=NCCC[C@@H](N)C(=O)N[C@@H](CCCN=C(N)N)C(=O)N1CCC[C@H]1C(=O)N1C[C@H](O)C[C@H]1C(=O)NCC(=O)N[C@@H](Cc1ccccc1)C(=O)N[C@@H](CO)C(=O)N[C@H](Cc1ccccc1)C(=O)N[C@@H](Cc1ccccc1)C(=O)N[C@@H](CCCN=C(N)N)C(=O)O` were, in that order, 57.9 nM, 10 nM and 1510 nM.

The values above are taken from ChEMBL document CHEMBL1125194, “Probing the bradykinin receptor: mapping the geometric topography using ethers of hydroxyproline in novel peptides” (J Med Chem, 1991).
